Measurements reported in ChEMBL document CHEMBL1938375, “Design, synthesis and biological evaluation of pyrazole derivatives as potential multi-kinase inhibitors in hepatocellular carcinoma” (Eur J Med Chem, 2012).
Calls of active or inactive are those of the source. The rule behind the calls is not given here.

Key:
SNU-449 [1] = experiment: Cell cycle arrest in human SNU449 cells assessed as accumulation at G1 phase at 100 uM after 48 to 72 hrs using […]propidium iodide staining by flow cytometric analysis; format: functional, cell-based
SNU-449 [2] = experiment: Decrease of cyclin D1 level in human SNU449 cells at 50 uM after 72 hrs by Western blotting relative to beta-actin; format: functional
Outline: (§1)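 Western blots in SNU449 cells treated at a single intermediate level for 72 h, with DMSO as control. Blots probed cyclin D1, p21, p27 and p53. Band intensities were given as the ratio of protein to β-actin.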

SNU-449 [3] = experiment: Effect on p27 expression in human SNU449 cells at 50 uM after 72 hrs by Western blotting relative to beta-actin; format: functional; outline: as §1
SNU-449 [4] = experiment: Up-regulation of p21 expression in human SNU449 cells at 50 uM after 72 hrs by Western blotting relative to beta-actin; format: functional; outline: as §1
SNU-449 [5] = experiment: Up-regulation of p53 expression in human SNU449 cells at 50 uM after 72 hrs by Western blotting relative to beta-actin; format: functional; outline: as §1
SNU-449 [6] = experiment: Induction of apoptosis in human SNU449 cells at 50 to 100 uM after 72 hrs using annexin V/propidium iodide staining by flow cytometric analysis; format: functional, cell-based
Outline: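 SNU449 cells were treated at two compound levels for 72 h, with DMSO as control. Apoptosis was detected by Annexin V/propidium iodide staining and flow cytometry, following the kit instructions. Values are averages ± SD.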

SNU-449 [7] = experiment: Cytotoxicity against human SNU449 cells at 50 uM after 48 hrs; format: functional, cell-based
Outline: (§2)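 Trypan blue exclusion counts on SNU449 cells grown in RPMI 1640 with 10% FBS and antibiotics. Compounds came from 10 mM DMSO stocks, diluted and tested at 50, 100 and 150 for 48 and 72 h in triplicate, with DMSO as control. Viable cells were counted in a Burker chamber. IC50 was derived from percentage viable cells relative to control.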

SNU-449 [8] = experiment: Cytotoxicity against human SNU449 cells at 50 uM after 72 hrs; format: functional, cell-based; outline: as §2
SNU-449 [9] = experiment: Cytotoxicity against human SNU449 cells after 48 hrs; format: functional, cell-based; settings: SNU-449, 48 h; outline: as §2
SNU-449 [10] = experiment: Cytotoxicity against human SNU449 cells after 72 hrs; format: functional, cell-based; settings: SNU-449, 72 h; outline: as §2
[11] = target: RAC-alpha serine/threonine-protein kinase (Homo sapiens) (UniProt P31749); experiment: Inhibition of AKT phosphorylation in human SNU449 cells at 25 uM after 48 hrs by Western blotting relative to beta-actin; format: cell-based; settings: SNU-449
RAC-alpha serine/threonine-protein kinase (Homo sapiens), sequence (P31749 whole entry): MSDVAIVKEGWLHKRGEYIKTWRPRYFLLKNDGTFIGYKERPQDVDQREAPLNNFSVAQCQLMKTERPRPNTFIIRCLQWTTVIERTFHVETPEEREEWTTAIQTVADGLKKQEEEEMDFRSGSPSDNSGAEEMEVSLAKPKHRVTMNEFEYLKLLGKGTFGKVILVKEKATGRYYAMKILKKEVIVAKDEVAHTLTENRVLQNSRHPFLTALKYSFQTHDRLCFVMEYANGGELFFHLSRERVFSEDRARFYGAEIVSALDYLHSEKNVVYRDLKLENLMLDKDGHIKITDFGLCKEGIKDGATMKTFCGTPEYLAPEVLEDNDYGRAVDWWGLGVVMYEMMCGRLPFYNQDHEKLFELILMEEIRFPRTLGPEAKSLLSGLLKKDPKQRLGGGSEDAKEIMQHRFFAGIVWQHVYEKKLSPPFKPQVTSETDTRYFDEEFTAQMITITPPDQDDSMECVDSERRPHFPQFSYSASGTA
Outline: (§3)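 Western blot for P-AKT in SNU449 cells treated at 25, 50 and 100 for 48 h and 72 h, with DMSO-treated cells as control. Bands were quantified as the P-AKT to β-actin ratio.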

[12] = target: RAC-alpha serine/threonine-protein kinase (Homo sapiens) (UniProt P31749); experiment: Inhibition of AKT phosphorylation in human SNU449 cells at 50 uM after 48 hrs by Western blotting relative to beta-actin; format: cell-based; settings: SNU-449; outline: as §3
[13] = target: RAC-alpha serine/threonine-protein kinase (Homo sapiens) (UniProt P31749); experiment: Inhibition of AKT phosphorylation in human SNU449 cells at 100 uM after 48 hrs by Western blotting relative to beta-actin; format: cell-based; settings: SNU-449; outline: as §3
[14] = target: RAC-alpha serine/threonine-protein kinase (Homo sapiens) (UniProt P31749); experiment: Inhibition of AKT phosphorylation in human SNU449 cells at 25 uM after 72 hrs by Western blotting relative to beta-actin; format: cell-based; settings: SNU-449; outline: as §3
[15] = target: RAC-alpha serine/threonine-protein kinase (Homo sapiens) (UniProt P31749); experiment: Inhibition of AKT phosphorylation in human SNU449 cells at 50 uM after 72 hrs by Western blotting relative to beta-actin; format: cell-based; settings: SNU-449; outline: as §3
[16] = target: RAC-alpha serine/threonine-protein kinase (Homo sapiens) (UniProt P31749); experiment: Inhibition of AKT phosphorylation in human SNU449 cells at 100 uM after 72 hrs by Western blotting relative to beta-actin; format: cell-based; settings: SNU-449; outline: as §3
[17] = target: RAC-alpha serine/threonine-protein kinase (Homo sapiens) (UniProt P31749); experiment: Inhibition of AKT in human SNU449 cells assessed as phosphorylated RpS6 level at 50 uM after 48 hrs by Western blotting relative to beta-actin; format: cell-based; settings: SNU-449
Outline: (§4)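 Western blots in SNU449 cells treated at a single intermediate level for 48 and 72 h, with DMSO as control. Blots probed P-ERK1/2, P-GSK-3β (Ser-9) and P-RpS6. Band intensities were given as the ratio of phosphoprotein to β-actin.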

[18] = target: RAC-alpha serine/threonine-protein kinase (Homo sapiens) (UniProt P31749); experiment: Inhibition of AKT in human SNU449 cells assessed as phosphorylated RpS6 level at 50 uM after 72 hrs by Western blotting relative to beta-actin; format: cell-based; settings: SNU-449; outline: as §4
[19] = target: RAC-alpha serine/threonine-protein kinase (Homo sapiens) (UniProt P31749); experiment: Inhibition of AKT in human SNU449 cells assessed as phosphorylated GSK3-beta level at 50 uM after 48 hrs by Western blotting relative to beta-actin; format: cell-based; settings: SNU-449; outline: as §4
[20] = target: RAC-alpha serine/threonine-protein kinase (Homo sapiens) (UniProt P31749); experiment: Inhibition of AKT in human SNU449 cells assessed as phosphorylated GSK3-beta level at 50 uM after 72 hrs by Western blotting relative to beta-actin; format: cell-based; settings: SNU-449; outline: as §4
[21] = target: RAC-alpha serine/threonine-protein kinase (Homo sapiens) (UniProt P31749); experiment: Inhibition of AKT in human SNU449 cells assessed as phosphorylated […] level at 50 uM after 72 hrs by Western blotting relative to beta-actin; format: cell-based; settings: SNU-449
[22] = target: RAC-alpha serine/threonine-protein kinase (Homo sapiens) (UniProt P31749); experiment: Inhibition of AKT in human SNU449 cells assessed as phosphorylated ERK1/2 level at 50 uM after 48 hrs by Western blotting relative to beta-actin; format: cell-based; settings: SNU-449; outline: as §4
[23] = target: RAC-alpha serine/threonine-protein kinase (Homo sapiens) (UniProt P31749); experiment: Inhibition of AKT in human SNU449 cells assessed as phosphorylated ERK1/2 level at 50 uM after 72 hrs by Western blotting relative to beta-actin; format: cell-based; settings: SNU-449; outline: as §4
SNU-449 [24] = experiment: Cell cycle arrest in human SNU449 cells assessed as accumulation at G1 phase at 25 uM after 48 to 72 hrs using […]propidium iodide staining by flow cytometric analysis; format: functional, cell-based
[25] = target: RAC-alpha serine/threonine-protein kinase (Homo sapiens) (UniProt P31749); experiment: Inhibition of AKT in human SNU449 cells assessed as beta-catenin level at 50 uM after 48 hrs by Western blotting relative to beta-actin; settings: SNU-449
[26] = target: RAC-alpha serine/threonine-protein kinase (Homo sapiens) (UniProt P31749); experiment: Inhibition of AKT in human SNU449 cells assessed as total MDM2 protein level at 50 uM after 72 hrs by Western blotting relative to beta-actin; settings: SNU-449
[27] = target: RAC-alpha serine/threonine-protein kinase (Homo sapiens) (UniProt P31749); experiment: Inhibition of AKT in human SNU449 cells assessed as phosphorylated MDM2 level at 50 uM after 72 hrs by Western blotting relative to beta-actin; settings: SNU-449
SNU-449 [28] = experiment: Cell cycle arrest in human SNU449 cells assessed as decrease in S phase at 100 uM after 48 to 72 hrs using […]propidium iodide staining by flow cytometric analysis
SNU-449 [29] = experiment: Cell cycle arrest in human SNU449 cells assessed as accumulation at G1 phase at 50 uM after 72 hrs using […]propidium iodide staining by flow cytometric analysis; format: functional, cell-based

SMILES	Activity (SNU-449 [1])	Ratio (SNU-449 [2])	Ratio (SNU-449 [3])	Ratio (SNU-449 [4])	Ratio (SNU-449 [5])	Activity (SNU-449 [6])	Activity (SNU-449 [7])	Activity (SNU-449 [8])	IC50 (SNU-449 [9]) [µM]	IC50 (SNU-449 [10]) [µM]	Ratio [11]	Ratio [12]	Ratio [13]	Ratio [14]	Ratio [15]	Ratio [16]	Ratio [17]	Ratio [18]	Ratio [19]	Ratio [20]	also measured
Cc1cccc(-c2cc(C(=O)Nc3ccc(N)cc3)n(-c3ccc(N)cc3)n2)c1C	Active	0.39	0.95	4.6	1.4	Active	Active	Active	< 100	< 50	1.2	0.26	0.07	2.2	0.32	0.5	0.5	0.29	0.18	0.93	Ratio [21]: 0.75; Ratio [22]: 1.5; Ratio [23]: 1.1; Activity (SNU-449 [24]): Active; Ratio [25]: 0.57; Ratio [26]: 1.3; Ratio [27]: 0.4; Activity (SNU-449 [28]): Active
Cc1cccc(NC(=O)c2cc(C(=O)Nc3ccc(N)cc3)n(-c3ccc(N)cc3)n2)c1C	Active	0.67	1.2	4.6	1.3	Active	Active	Active	150	50	1.1	0.58	0.39	1.9	0.53	0.64	0.64	0.49	0.48	0.6	Ratio [21]: 0.46; Ratio [22]: 2; Ratio [23]: 0.91; Activity (SNU-449 [29]): Active; Ratio [25]: 0.41; Ratio [26]: 1.4; Ratio [27]: 0.65; Activity (SNU-449 [28]): Active
